Measured values reported in ChEMBL document CHEMBL4428026, “Discovery of New Monocarbonyl Ligustrazine-Curcumin Hybrids for Intervention of Drug-Sensitive and Drug-Resistant Lung Cancer” (J Med Chem, 2016).
pIC50: −log10 of the molar value. Calls of active or inactive are those of the source. The rule behind the calls is not given here.

Assays:
[1] = tested on: A549; test: Antiproliferative activity against human A549 cells after 72 hrs by MTT assay; format: functional, cell-based; conditions: A549, 72 h
How it was run: (§1)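 Cells (A549, A549/DDP, SPC-A-1, LTEP-G-2, non-tumor bronchial epithelial HBE) were exposed in triplicate to vehicle or compound for 72 h. MTT (5 mg/mL in PBS) was then added for 4 h, formazan was dissolved in DMSO, and absorbance was read at 570 nm. IC50 values were derived from viability.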

[2] = tested on: A549/CDDP; test: Antiproliferative activity against human A549/CDDP cells after 72 hrs by MTT assay; format: functional, cell-based; how it was run: as §1
[3] = Antiproliferative activity against human SPC-A1 cells after 72 hrs by MTT assay; format: functional, cell-based; conditions: SPCA1, 72 h; how it was run: as §1
[4] = Antiproliferative activity against human LTEP-G2 cells after 72 hrs by MTT assay; format: functional, cell-based; how it was run: as §1
[5] = Cytotoxicity against NHBE cells after 72 hrs by MTT assay; format: cell-based; conditions: Homo sapiens; how it was run: as §1
[6] = biological target: T1, Thioredoxin reductase (Homo sapiens, UniProt Q16881+Q9NNW7+Q86VQ6); test: Inhibition of thioredoxin reductase (unknown origin) after 2 hrs by DTNB dye based microplate spectrophotometry; format: protein assay
How it was run: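 NADPH-reduced TrxR (0.16 µM) was preincubated in triplicate with vehicle DMSO (0.1%, v/v) or varying compound concentrations for 2 h. It was then reacted with 2 mM DTNB and 200 µM NADPH for 3 min, and absorbance was read at 412 nm. IC50 was derived.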

[7] = biological target: T1, Thioredoxin reductase; test: Inhibition of thioredoxin reductase in human A549 cells by DTNB dye based microplate spectrophotometry; format: cell-based
How it was run: (§2)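 A549 or A549/DDP cells were treated with varying compound concentrations for 24 h, then harvested, homogenized and centrifuged. Protein (50 µg) was reacted in triplicate with NADPH and DTNB in TE buffer at 37 °C for 1 h, and TNB was read at 412 nm. Activity was taken from a purified-TrxR standard curve, and IC50 was derived.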

[8] = biological target: T1, Thioredoxin reductase; test: Inhibition of thioredoxin reductase in human A549/CDDP cells by DTNB dye based microplate spectrophotometry; format: cell-based; how it was run: as §2
[9] = biological target: ATP-dependent translocase ABCB1 (Homo sapiens, UniProt P08183); test: Inhibition of P-gp ATPase activity in human A549/CDDP cells at 200 uM by luminescence assay (reference value: 706683 +/- 23554 RLU); format: cell-based
Sequence of ATP-dependent translocase ABCB1 (P08183 whole entry): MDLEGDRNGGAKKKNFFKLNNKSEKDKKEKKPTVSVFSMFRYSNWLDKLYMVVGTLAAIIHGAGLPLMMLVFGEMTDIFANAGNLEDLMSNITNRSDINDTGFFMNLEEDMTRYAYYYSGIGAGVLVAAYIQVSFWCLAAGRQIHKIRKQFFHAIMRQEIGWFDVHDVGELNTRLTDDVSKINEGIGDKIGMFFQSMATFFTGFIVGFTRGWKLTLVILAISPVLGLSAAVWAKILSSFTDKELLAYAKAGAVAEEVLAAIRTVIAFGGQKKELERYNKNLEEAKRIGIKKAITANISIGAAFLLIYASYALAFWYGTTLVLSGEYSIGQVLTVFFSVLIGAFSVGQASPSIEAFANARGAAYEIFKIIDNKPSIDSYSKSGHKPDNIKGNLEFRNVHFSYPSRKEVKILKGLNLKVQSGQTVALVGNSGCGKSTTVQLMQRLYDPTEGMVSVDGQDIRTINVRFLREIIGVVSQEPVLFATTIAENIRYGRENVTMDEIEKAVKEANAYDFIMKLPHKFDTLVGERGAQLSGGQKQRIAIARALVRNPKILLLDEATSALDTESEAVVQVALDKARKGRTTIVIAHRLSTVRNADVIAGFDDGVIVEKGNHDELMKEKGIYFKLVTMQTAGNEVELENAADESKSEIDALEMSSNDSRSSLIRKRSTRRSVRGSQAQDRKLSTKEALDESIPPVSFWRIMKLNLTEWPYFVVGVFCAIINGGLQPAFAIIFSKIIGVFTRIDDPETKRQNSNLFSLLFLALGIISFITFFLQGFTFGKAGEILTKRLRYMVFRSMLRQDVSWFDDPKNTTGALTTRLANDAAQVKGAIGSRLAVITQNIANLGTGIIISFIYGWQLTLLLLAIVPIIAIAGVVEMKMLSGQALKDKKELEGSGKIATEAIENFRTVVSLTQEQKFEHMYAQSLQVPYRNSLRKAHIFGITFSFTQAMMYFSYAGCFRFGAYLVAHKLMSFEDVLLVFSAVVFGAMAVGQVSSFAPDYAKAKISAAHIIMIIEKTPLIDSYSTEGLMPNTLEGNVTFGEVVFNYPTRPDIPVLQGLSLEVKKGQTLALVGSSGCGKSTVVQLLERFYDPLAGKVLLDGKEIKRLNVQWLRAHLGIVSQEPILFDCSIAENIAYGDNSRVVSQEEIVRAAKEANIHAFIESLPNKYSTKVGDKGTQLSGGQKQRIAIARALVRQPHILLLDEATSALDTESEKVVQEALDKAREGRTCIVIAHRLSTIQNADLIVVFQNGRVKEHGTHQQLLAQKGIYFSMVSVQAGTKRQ

[10] = tested on: A549; test: Induction of apoptosis in human A549 cells at 2.1 to 4.2 uM after 24 hrs by annexin V-FITC/propidium iodide staining-based flow cytometry; format: functional, cell-based
How it was run: (§3)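 Cells were seeded at 1 × 10^5/well and treated 24 h with DMSO (1%) or compound. They were then washed in PBS, stained with FITC-Annexin V and propidium iodide, and apoptotic fractions were quantified by flow cytometry.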

[11] = tested on: A549/CDDP; test: Induction of apoptosis in human A549/CDDP cells at 0.6 to 1.2 uM after 24 hrs by annexin V-FITC/propidium iodide staining-based flow cytometry; format: functional, cell-based; how it was run: as §3

Row | Compound | pIC50 [1] | pIC50 [2] | also measured
1 | COc1ccc(/C=C/C(=O)/C=C/c2nc(C)c(C)nc2C)c(OC)c1 | 5.51 | 5.55 | pIC50 [3]: 5.20; pIC50 [4]: 5.23; pIC50 [5]: 4.68; IC50 [6]: 7.63 µM; IC50 [7]: 4.12 µM; IC50 [8]: 4.26 µM
2 | COc1ccc(CCN(C)CCCC(C#N)(c2ccc(OC)c(OC)c2)C(C)C)cc1OC (stereo not given) [VERAPAMIL] | – | – | Activity [9]: 641490 RLU
3 | Cc1nc(C)c(/C=C/C(=O)/C=C/c2cccc([N+](=O)[O-])c2)nc1C | 5.17 | 5.17 | –
4 | Cc1nc(C)c(/C=C/C(=O)/C=C/c2ccc([N+](=O)[O-])cc2)nc1C | 5.02 | 5.10 | –
5 | Cc1nc(C)c(/C=C/C(=O)/C=C/c2ccc3c(c2)OCO3)nc1C | 5.35 | 5.28 | –
6 | COc1cc(/C=C/C(=O)/C=C/c2nc(C)c(C)nc2C)cc(OC)c1OC | 5.80 | 6.00 | pIC50 [3]: 5.27; pIC50 [4]: 5.63; pIC50 [5]: 4.84; IC50 [6]: 3.06 µM; IC50 [7]: 2.36 µM; IC50 [8]: 1.98 µM
7 | Cc1nc(C)c(C)nc1C [LIGUSTRAZINE] | < 3.70 | < 3.70 | IC50 [6]: > 200 µM; IC50 [7]: > 200 µM; IC50 [8]: > 200 µM; Activity [10]: Active; Activity [11]: Active
8 | Cc1nc(C)c(/C=C/C(=O)/C=C/c2ccccc2O)nc1C | 5.32 | 5.41 | –
9 | COc1ccc(/C=C/C(=O)/C=C/c2nc(C)c(C)nc2C)cc1OC | 5.42 | 5.61 | pIC50 [3]: 5.27; pIC50 [4]: 5.36; pIC50 [5]: 4.79; IC50 [6]: 7.09 µM; IC50 [7]: 4.17 µM; IC50 [8]: 4.22 µM
10 | SODIUM ORTHOVANAD | – | – | Activity [9]: 790447 RLU
11 | Cc1nc(C)c(/C=C/C(=O)/C=C/c2ccccc2)nc1C | 4.91 | 4.93 | –
12 | Cc1nc(C)c(/C=C/C(=O)/C=C/c2ccccc2[N+](=O)[O-])nc1C | 4.76 | 5.19 | –
13 | Cc1ccc(/C=C/C(=O)/C=C/c2nc(C)c(C)nc2C)cc1 | 5.37 | 5.40 | –
14 | Cc1nc(C)c(/C=C/C(=O)/C=C/c2ccc(O)cc2)nc1C | 5.40 | 5.32 | –
15 | Cc1nc(C)c(/C=C/C(=O)/C=C/c2ccc(Cl)cc2)nc1C | 4.80 | 5.13 | –
16 | COc1ccc(/C=C/C(=O)/C=C/c2nc(C)c(C)nc2C)cc1 | 5.46 | 5.44 | –
17 | COc1cccc(/C=C/C(=O)/C=C/c2nc(C)c(C)nc2C)c1O | 5.55 | 5.66 | pIC50 [3]: 5.24; pIC50 [4]: 5.30; pIC50 [5]: 4.76; IC50 [6]: 5.3 µM; IC50 [7]: 4.73 µM; IC50 [8]: 4.64 µM
18 | Cc1nc(C)c(/C=C/C(=O)/C=C/c2ccc(C(F)(F)F)cc2)nc1C | 4.93 | 5.16 | –
19 | Cc1nc(C)c(/C=C/C(=O)/C=C/c2ccc(F)cc2)nc1C | 5.23 | 5.13 | –
20 | Cc1nc(C)c(/C=C/C(=O)/C=C/c2cccc(O)c2)nc1C | 5.37 | 5.43 | –
21 | COc1cccc(/C=C/C(=O)/C=C/c2nc(C)c(C)nc2C)c1 | 5.48 | 5.46 | –
22 | COc1cc(/C=C/C(=O)CC(=O)/C=C/c2ccc(O)c(OC)c2)ccc1O [CURCUMIN] | 4.42 | 4.49 | IC50 [6]: 41.42 µM; IC50 [7]: 40.56 µM; IC50 [8]: 39.42 µM; Activity [10]: Active; Activity [11]: Active
23 | Cc1nc(C)c(/C=C/C(=O)/C=C/c2ccc3ccccc3c2)nc1C | 5.15 | 4.93 | –
24 | COc1ccccc1/C=C/C(=O)/C=C/c1nc(C)c(C)nc1C | 5.49 | 5.32 | –
